# Experimental data as given in ChEMBL document CHEMBL1135707, “Identification of potent and selective mechanism-based inhibitors of the cysteine protease cruzain using solid-phase parallel synthesis” (J Med Chem, 2002).
# Legend:
# Cruzipain = Cruzipain (Trypanosoma cruzi, UniProt P25779); assay: Inhibitory activity against cruzain, the major cysteine protease found in Trypanosoma cruzi
# Method in brief: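 Enzyme and inhibitor (in DMSO) preincubated 5 min before substrate addition. Read at ex 355/em 450 nm at four time points in the linear region. Activity taken against no-inhibitor controls, run in duplicate. Ki obtained from Williams–Morrison tight-binding fit.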
# Procathepsin L = Procathepsin L (Homo sapiens, UniProt P07711); assay: Inhibitory activity against human Cathepsin L
# Method in brief: (§1)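 Buffer was 0.25 M sodium acetate pH 5.5 with 2 mM EDTA, 0.015% Brij-35 and 1 mM DTT. 5 min enzyme–inhibitor preincubation, ex 355/em 450 nm, duplicate wells. Ki obtained from Williams–Morrison fit.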
# Cathepsin B = Cathepsin B (Homo sapiens, UniProt P07858); assay: Inhibitory activity against human Cathepsin B; method in brief: as §1
# [1] = Aqueous solubility using UV analysis; format: physicochemical
# Method in brief: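 Solubility measured by an outside lab after 2 h preincubation of inhibitor in pH 7.4 aqueous buffer at 37 °C. Quantitated by UV absorbance at 211 nm.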
# Cruzipain, sequence (P25779 whole entry): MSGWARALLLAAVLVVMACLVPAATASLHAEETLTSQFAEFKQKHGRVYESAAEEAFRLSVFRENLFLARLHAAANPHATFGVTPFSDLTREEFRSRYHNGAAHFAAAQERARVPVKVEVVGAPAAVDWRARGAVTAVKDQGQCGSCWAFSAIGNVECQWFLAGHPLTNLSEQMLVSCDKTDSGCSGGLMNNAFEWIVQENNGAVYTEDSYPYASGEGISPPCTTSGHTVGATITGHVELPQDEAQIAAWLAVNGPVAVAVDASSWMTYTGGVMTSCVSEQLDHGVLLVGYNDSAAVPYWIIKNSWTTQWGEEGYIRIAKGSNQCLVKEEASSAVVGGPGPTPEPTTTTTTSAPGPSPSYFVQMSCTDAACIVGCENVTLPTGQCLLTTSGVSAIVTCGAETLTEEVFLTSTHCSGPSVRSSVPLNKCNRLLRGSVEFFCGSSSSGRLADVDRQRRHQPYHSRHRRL
# Procathepsin L, sequence (P07711 whole entry): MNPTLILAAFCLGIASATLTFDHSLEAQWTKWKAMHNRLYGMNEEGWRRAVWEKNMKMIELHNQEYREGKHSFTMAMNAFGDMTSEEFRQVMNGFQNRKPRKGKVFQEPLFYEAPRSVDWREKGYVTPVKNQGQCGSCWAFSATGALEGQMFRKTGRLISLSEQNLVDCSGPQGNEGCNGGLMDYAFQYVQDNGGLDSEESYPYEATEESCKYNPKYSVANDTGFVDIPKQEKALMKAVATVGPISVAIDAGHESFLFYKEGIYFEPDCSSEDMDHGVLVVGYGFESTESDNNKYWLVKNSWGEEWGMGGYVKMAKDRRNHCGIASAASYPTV
Ki (Cruzipain),Ki (Procathepsin L),Ki (Cathepsin B),solubility [1],SMILES
4.2 nM,–,–,–,O=C(N[C@@H](Cc1ccccc1)C(=O)N[C@@H](Cc1ccccc1)C(=O)CSCCc1ccccc1)OCc1ccccc1
2 nM,2.8 nM,45.4 nM,–,O=C(N[C@@H](Cc1ccccc1)C(=O)N[C@@H](Cc1ccccc1)C(=O)CSCCCc1ccccc1)OCc1ccccc1
30.1 nM,–,–,–,CC(C)CCSCC(=O)[C@H](Cc1ccccc1)NC(=O)[C@H](Cc1ccccc1)NC(=O)OCc1ccccc1
5.5 nM,–,–,–,O=C(N[C@@H](Cc1ccccc1)C(=O)N[C@@H](Cc1ccccc1)C(=O)CSCCCc1ccccc1)OCc1cccnc1
69.6 nM,–,–,–,CCOC(=O)CCSCC(=O)[C@H](Cc1ccccc1)NC(=O)[C@H](CC(C)C)NC(=O)N1CCOCC1
4.6 nM,–,–,288 µM,CC(C)(C)SCC(=O)[C@H](Cc1ccccc1)NC(=O)[C@H](Cc1ccccc1)NC(=O)OCc1cccnc1
30.4 nM,–,–,–,CCOC(=O)CCSCC(=O)[C@H](Cc1ccccc1)NC(=O)[C@H](Cc1ccccc1)NC(=O)OCc1ccccn1
34.3 nM,–,–,–,O=C(N[C@@H](Cc1ccccc1)C(=O)N[C@@H](Cc1ccccc1)C(=O)CSC1CCCC1)OCc1ccccc1
131 nM,–,–,–,CC(C)C[C@H](NC(=O)N1CCOCC1)C(=O)N[C@@H](Cc1ccccc1)C(=O)CSCCCc1ccccc1
1.3 nM,7.9 nM,112 nM,–,CC(C)C[C@H](NC(=O)OCc1ccccc1)C(=O)N[C@@H](Cc1ccccc1)C(=O)CSC(C)(C)C
37 nM,–,–,–,CCOC(=O)C(C)SCC(=O)[C@H](Cc1ccccc1)NC(=O)[C@H](Cc1ccccc1)NC(=O)OCc1ccccc1 (some centres undefined)
1.4 nM,9.6 nM,600 nM,–,CC(C)(C)SCC(=O)[C@H](CCc1ccccc1)NC(=O)[C@H](Cc1ccccc1)NC(=O)OCc1cccnc1
59.7 nM,–,–,–,CC(C)C[C@H](NC(=O)N1CCOCC1)C(=O)N[C@@H](Cc1ccccc1)C(=O)CSC(C)(C)C
59.1 nM,–,–,–,CCOC(=O)CCSCC(=O)[C@H](Cc1ccccc1)NC(=O)[C@H](Cc1ccccc1)NC(=O)N1CCOCC1
22.7 nM,–,–,–,CCOC(=O)CCSCC(=O)[C@H](Cc1ccccc1)NC(=O)[C@H](Cc1ccccc1)NC(=O)OCc1cccnc1
5.8 nM,–,–,–,CCC(C)SCC(=O)[C@H](Cc1ccccc1)NC(=O)[C@H](Cc1ccccc1)NC(=O)OCc1ccccc1 (some centres undefined)
7.5 nM,–,–,–,O=C(N[C@@H](Cc1ccccc1)C(=O)N[C@@H](Cc1ccccc1)C(=O)CSC1CCCCC1)OCc1ccccc1
5 nM,–,–,–,CC(C)(C)CC(C)(CC(C)(C)C)SCC(=O)[C@H](Cc1ccccc1)NC(=O)[C@H](Cc1ccccc1)NC(=O)OCc1ccccc1
2.5 nM,1.7 nM,45 nM,70 µM,CC(C)(C)SCC(=O)[C@H](Cc1ccccc1)NC(=O)[C@H](Cc1ccccc1)NC(=O)OCc1ccccc1
8 nM,–,–,–,CCOC(=O)CCSCC(=O)[C@H](Cc1ccccc1)NC(=O)[C@H](CC(C)C)NC(=O)OCc1ccccc1
2.9 nM,1.5 nM,42.7 nM,–,CCOC(=O)CCSCC(=O)[C@H](Cc1ccccc1)NC(=O)[C@H](Cc1ccccc1)NC(=O)OCc1ccccc1

Ki (Cruzipain),Ki (Procathepsin L),Ki (Cathepsin B),solubility [1],SMILES
54.6 nM,–,–,–,CC(C)(C)SCC(=O)[C@H](Cc1ccccc1)NC(=O)[C@H](Cc1ccccc1)NC(=O)N1CCOCC1
1 nM,4.7 nM,136 nM,–,CC(C)C[C@H](NC(=O)OCc1ccccc1)C(=O)N[C@@H](Cc1ccccc1)C(=O)CSCCCc1ccccc1
4.6 nM,–,–,–,CC(C)SCC(=O)[C@H](Cc1ccccc1)NC(=O)[C@H](Cc1ccccc1)NC(=O)OCc1ccccc1
7.8 nM,–,–,–,CC(C)C[C@H](NC(=O)OCc1ccccc1)C(=O)N[C@@H](Cc1ccccc1)C(=O)CSC(C)C
32.4 nM,–,–,–,COc1ccc(CSCC(=O)[C@H](Cc2ccccc2)NC(=O)[C@H](Cc2ccccc2)NC(=O)OCc2ccccc2)cc1
1.1 nM,144 nM,1700 nM,–,CC(C)C[C@H](NC(=O)OCc1cccnc1)C(=O)N[C@@H](CCc1ccccc1)C(=O)CSCCCc1ccccc1
44 nM,–,–,–,O=C(N[C@@H](Cc1ccccc1)C(=O)N[C@@H](Cc1ccccc1)C(=O)CSCc1ccccc1)OCc1ccccc1
22 nM,–,–,–,CC(C)(C)c1ccc(CSCC(=O)[C@H](Cc2ccccc2)NC(=O)[C@H](Cc2ccccc2)NC(=O)OCc2ccccc2)cc1
10.4 nM,–,–,–,CC(C)(C)CC(C)(C)SCC(=O)[C@H](Cc1ccccc1)NC(=O)[C@H](Cc1ccccc1)NC(=O)OCc1ccccc1
13.8 nM,–,–,–,CC(C)C[C@H](NC(=O)OCc1ccccn1)C(=O)N[C@@H](Cc1ccccc1)C(=O)CSC(C)(C)C
31.2 nM,–,–,–,CCOC(=O)CSCC(=O)[C@H](Cc1ccccc1)NC(=O)[C@H](Cc1ccccc1)NC(=O)OCc1ccccc1
216 nM,–,–,–,O=C(CSCCCc1ccccc1)[C@H](Cc1ccccc1)NC(=O)[C@H](Cc1ccccc1)NC(=O)N1CCOCC1
82.7 nM,–,–,–,O=C(N[C@@H](Cc1ccccc1)C(=O)N[C@@H](Cc1ccccc1)C(=O)CSCc1ccc(Cl)cc1)OCc1ccccc1
4.8 nM,–,–,378 µM,CC(C)C[C@H](NC(=O)OCc1cccnc1)C(=O)N[C@@H](Cc1ccccc1)C(=O)CSC(C)(C)C
15 nM,–,–,–,CNC(=O)CSCC(=O)[C@H](Cc1ccccc1)NC(=O)[C@H](Cc1ccccc1)NC(=O)OCc1ccccc1
2 nM,44 nM,1300 nM,–,CC(C)C[C@H](NC(=O)OCc1cccnc1)C(=O)N[C@@H](CCc1ccccc1)C(=O)CSC(C)(C)C
34.3 nM,–,–,–,CC(=O)NCCSCC(=O)[C@H](Cc1ccccc1)NC(=O)[C@H](Cc1ccccc1)NC(=O)OCc1ccccc1
14.1 nM,28.8 nM,4800 nM,–,CC(C)C[C@H](NC(=O)OCc1ccncc1)C(=O)N[C@@H](Cc1ccccc1)C(=O)CSC(C)(C)C
5.4 nM,–,–,–,O=C(N[C@@H](Cc1ccccc1)C(=O)N[C@@H](CCc1ccccc1)C(=O)CSCCCc1ccccc1)OCc1cccnc1 (stereo in doubt; 16d)
0.9 nM,28.8 nM,700 nM,–,O=C(N[C@@H](Cc1ccccc1)C(=O)N[C@@H](CCc1ccccc1)C(=O)CSCCCc1ccccc1)OCc1cccnc1 (stereo in doubt; 16e)
